The subject of assay [1] is Mycobacterium kansasii. Kind of assay: Antimycobacterial activity against Mycobacterium kansasii CNTC My 235/80 after 14 days. The conditions noted are these: CNTC My 235/80, 336 h. The assay is classed as functional.
Another assay relates to PBMC. The experiment in a line: Cytotoxicity against human PBMC measured after overnight incubation by MTT assay. The assay is classed as cell-based. The essentials: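 Freshly prepared human PBMC in phenol-red-free RPMI-1640 with 10% FCS, 2 mM L-glutamine and gentamycin, 2.0 × 10⁵ cells per well. After 24 h at 37 °C, overnight compound exposure in serum-free medium. MTT for 4 h, formazan in DMSO, OD540 minus OD620. % cytotoxicity versus controls; IC50 from dose-response curves. Two independent experiments.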
In general terms: Tetrazolium dyes change colour on reduction, which living cells bring about.

In assay [2] the test system is Mycobacterium tuberculosis. Kind of assay: Antimycobacterial activity against Mycobacterium tuberculosis H37Rv ATCC 27294 after 28 days by colony forming unit determination. The class given is functional. As to conditions: H37Rv ATCC 27294, 672 h. The essentials: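 Compounds added to Sula liquid medium as DMSO solutions (DMSO at most 2%), incubated at 37 °C for 28 days. MIC is the lowest concentration giving visible growth inhibition. Activity was confirmed by CFU counts after subculture onto drug-free Löwenstein-Jensen solid medium.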

Assay [3] relates to Mycobacterium kansasii. The experiment in a line: Antimycobacterial activity against Mycobacterium kansasii CNTC 6509/96 after 21 days. The class given is functional. The conditions noted are these: CNTC 6509/96, 504 h.
Assay [4] relates to Mycobacterium kansasii. Kind of assay: Antimycobacterial activity against Mycobacterium kansasii CNTC 6509/96 after 14 days. The conditions noted are these: CNTC 6509/96, 336 h. The class given is functional.
The next assay has as its system HepG2. Kind of assay: Cytotoxicity against human HepG2 cells measured after overnight incubation by MTT assay. The class given is cell-based. Put shortly:
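HepG2 cells in phenol-red-free RPMI-1640 with 10% FCS, 2 mM L-glutamine and gentamycin, seeded at 5 × 10³ per well. After 24 h at 37 °C, cells were exposed overnight to compound in serum-free medium. MTT (2 mg/mL) for 4 h, formazan dissolved in DMSO, read as OD540 minus OD620. % cytotoxicity versus untreated controls; IC50 taken from dose-response curves. Two independent experiments, 4–8 parallel measurements.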

The subject of assay [5] is Mycobacterium kansasii. The experiment in a line: Antimycobacterial activity against Mycobacterium kansasii CNTC 6509/96 after 7 days. The class given is functional. As to conditions: CNTC 6509/96, 168 h.
The subject of assay [6] is Mycobacterium avium. Kind of assay: Antimycobacterial activity against Mycobacterium avium CNTC 330/88 after 14 days. The class given is functional. The conditions noted are these: CNTC 330/88, 336 h.
Assay [7] deals with Mycobacterium kansasii. The experiment in a line: Antimycobacterial activity against Mycobacterium kansasii CNTC My 235/80 after 7 days. The class given is functional. The conditions noted are these: CNTC My 235/80, 168 h.
A short description of assay [8]: Selectivity index, ratio of IC50 for human HepG2 cells to MIC for Mycobacterium tuberculosis H37Rv ATCC 27294. The assay is classed as functional.
Assay [9] relates to Mycobacterium kansasii. Kind of assay: Antimycobacterial activity against Mycobacterium kansasii CNTC My 235/80 after 21 days. The assay is classed as functional. The conditions noted are these: CNTC My 235/80, 504 h.
In the next assay the test system is SH-SY5Y. Kind of assay: Cytotoxicity against human SH-SY5Y cells measured after overnight incubation by MTT assay. The class given is cell-based. The essentials: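 SH-SY5Y neuroblastoma cells in phenol-red-free DMEM with 10% FCS, 2 mM L-glutamine, gentamycin and 1% NEAA, 7.5 × 10³ per well. After 24 h at 37 °C, overnight compound exposure in serum-free medium. MTT readout (OD540 minus OD620) against untreated controls; IC50 from dose-response curves. Two independent experiments.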

The test system of assay [10] is Mycobacterium avium. The experiment in a line: Antimycobacterial activity against Mycobacterium avium CNTC 330/88 after 21 days. The assay is classed as functional. The conditions noted are these: CNTC 330/88, 504 h.

The values that follow come from ChEMBL document CHEMBL1828506, “New fluorine-containing hydrazones active against MDR-tuberculosis” (Eur J Med Chem, 2011).

The structures appear in SMILES notation. In brackets after ≈: the same amount, converted by molar mass.

The MIC is the lowest concentration that inhibits growth of the organism. A high value points to a need for much substance. The IC50 is the point on the concentration scale where inhibition reaches its midpoint. Read a high IC50 as weaker potency. For the compound `CCn1cc(C(=O)O)c(=O)c2cc(F)c(N3CCN(/C=N/NC(=O)c4cccc(F)c4)CC3)cc21`, the MIC with Mycobacterium kansasii [1] was found to be 32 µM (≈ 15.5 µg/mL); in assay [2] it was 6 µg/mL (≈ 12.4 µM); with Mycobacterium kansasii [3] it was 32 µM (≈ 15.5 µg/mL); in the assay with Mycobacterium kansasii [4] it was 16 µM (≈ 7.74 µg/mL); against Mycobacterium kansasii [5] it was 16 µM (≈ 7.74 µg/mL); with Mycobacterium avium [6] it was 125 µM (≈ 60.4 µg/mL). Further, the MIC against Mycobacterium kansasii [7] turned out to be 16 µM (≈ 7.74 µg/mL); in the assay with Mycobacterium kansasii [9], 62.5 µM (≈ 30.2 µg/mL); against Mycobacterium avium [10] it was 250 µM (≈ 121 µg/mL). The results for the IC50 in the assay on PBMC, with HepG2 and in the assay with SH-SY5Y were > 393 µM, > 393 µM and > 430 µM, respectively. Also, the “Selectivity Index” value in assay [8] was 31.67.

Turning to `O=C(N/N=C/Nc1ccc(C(=O)O)c(O)c1)c1cccc(C(F)(F)F)c1`, the MIC is 125 µM (≈ 45.9 µg/mL) in the assay on Mycobacterium kansasii [1]; 4 µg/mL (≈ 10.9 µM) in [2]; 62.5 µM (≈ 23 µg/mL) in the assay on Mycobacterium kansasii [3]; 62.5 µM (≈ 23 µg/mL) with Mycobacterium kansasii [4]; 62.5 µM (≈ 23 µg/mL) in the assay with Mycobacterium kansasii [5]; 250 µM (≈ 91.8 µg/mL) against Mycobacterium avium [6]. In addition, the values for the MIC with Mycobacterium kansasii [7], in the assay on Mycobacterium kansasii [9] and with Mycobacterium avium [10] were 32 µM (≈ 11.8 µg/mL), 125 µM (≈ 45.9 µg/mL) and 500 µM (≈ 184 µg/mL), respectively.

`O=C(O)c1ccc(N/C=N/NC(=O)c2ccccc2F)cc1O`: the MIC in the assay with Mycobacterium kansasii [1] came out at 32 µM (≈ 10.2 µg/mL); in assay [2] it was 2 µg/mL (≈ 6.3 µM); against Mycobacterium kansasii [3] it was 62.5 µM (≈ 19.8 µg/mL); against Mycobacterium kansasii [4], 62.5 µM (≈ 19.8 µg/mL); in the assay with Mycobacterium kansasii [5], 32 µM (≈ 10.2 µg/mL); against Mycobacterium avium [6], 32 µM (≈ 10.2 µg/mL). For the same compound, the MIC in the assay with Mycobacterium kansasii [7] came out at 32 µM (≈ 10.2 µg/mL); against Mycobacterium kansasii [9] it was 62.5 µM (≈ 19.8 µg/mL); with Mycobacterium avium [10], 62.5 µM (≈ 19.8 µg/mL). Moreover, the concentration for half-maximal inhibition (IC50) in the assay with PBMC and with HepG2 was 1210 µM in each case. Besides, in [8], the “Selectivity Index” value amounted to 192.06.

Turning to `O=C(N/N=C/N1CCN(c2cc3c(cc2F)c(=O)c(C(=O)O)cn3C2CC2)CC1)c1cccc(C(F)(F)F)c1`, the MIC in the assay on Mycobacterium kansasii [1] was 2 µM (≈ 1.09 µg/mL); in assay [2] it was 2 µg/mL (≈ 3.67 µM); in the assay with Mycobacterium kansasii [3] it was 2 µM (≈ 1.09 µg/mL); with Mycobacterium kansasii [4], 1 µM (≈ 0.545 µg/mL); in the assay on Mycobacterium kansasii [5] it was 1 µM (≈ 0.545 µg/mL); against Mycobacterium avium [6] it was 250 µM (≈ 136 µg/mL). The MIC in the assay with Mycobacterium kansasii [7] stood at 2 µM (≈ 1.09 µg/mL); against Mycobacterium kansasii [9], 4 µM (≈ 2.18 µg/mL); with Mycobacterium avium [10], 250 µM (≈ 136 µg/mL). Besides, the IC50 with PBMC and in the assay on HepG2 was > 322 µM in each case. Also, the “Selectivity Index” value in assay [8] is given as 87.79.

As to `NC(=O)c1cnccn1` [PYRAZINAMIDE], the minimal inhibitory concentration (MIC) with Mycobacterium kansasii [1] was > 1000 µM; with Mycobacterium kansasii [3] it was 1000 µM (≈ 123 µg/mL); against Mycobacterium kansasii [4] it was 1000 µM (≈ 123 µg/mL); in the assay on Mycobacterium kansasii [5] it was 125 µM (≈ 15.4 µg/mL); with Mycobacterium avium [6], 500 µM (≈ 61.6 µg/mL); in the assay with Mycobacterium kansasii [7], 500 µM (≈ 61.6 µg/mL). Besides, the MIC in the assay on Mycobacterium kansasii [9] and with Mycobacterium avium [10] was > 1000 µM throughout.

Regarding `O=C(N/N=C/Nc1ccc(C(=O)O)c(O)c1)c1ccc(F)cc1`, the MIC was found to be 62.5 µM (≈ 19.8 µg/mL) against Mycobacterium kansasii [1]; 4 µg/mL (≈ 12.6 µM) in assay [2]; 32 µM (≈ 10.2 µg/mL) against Mycobacterium kansasii [3]; 32 µM (≈ 10.2 µg/mL) against Mycobacterium kansasii [4]; 32 µM (≈ 10.2 µg/mL) against Mycobacterium kansasii [5]; 32 µM (≈ 10.2 µg/mL) against Mycobacterium avium [6]. Besides, the values for the minimum inhibitory concentration (MIC) against Mycobacterium kansasii [7], in the assay on Mycobacterium kansasii [9] and against Mycobacterium avium [10] were 32 µM (≈ 10.2 µg/mL), 62.5 µM (≈ 19.8 µg/mL) and 125 µM (≈ 39.7 µg/mL), respectively.

For `O=C(N/N=C/Nc1ccc(C(=O)O)c(O)c1)c1ccc(C(F)(F)F)cc1`, the MIC worked out at 125 µM (≈ 45.9 µg/mL) against Mycobacterium kansasii [1]; 4 µg/mL (≈ 10.9 µM) in assay [2]; 125 µM (≈ 45.9 µg/mL) with Mycobacterium kansasii [3]; 62.5 µM (≈ 23 µg/mL) in the assay on Mycobacterium kansasii [4]; 62.5 µM (≈ 23 µg/mL) against Mycobacterium kansasii [5]; 32 µM (≈ 11.8 µg/mL) in the assay with Mycobacterium avium [6]. Besides, the MIC with Mycobacterium kansasii [7] came to 62.5 µM (≈ 23 µg/mL); against Mycobacterium kansasii [9], 250 µM (≈ 91.8 µg/mL); in the assay with Mycobacterium avium [10], 125 µM (≈ 45.9 µg/mL).

On to `O=C(N/N=C/Nc1ccc(C(=O)O)c(O)c1)c1cccc(F)c1`, for which the minimum inhibitory concentration (MIC) in the assay with Mycobacterium kansasii [1] was 62.5 µM (≈ 19.8 µg/mL); in [2] it was 2 µg/mL (≈ 6.3 µM); against Mycobacterium kansasii [3] it was 32 µM (≈ 10.2 µg/mL); with Mycobacterium kansasii [4], 32 µM (≈ 10.2 µg/mL); in the assay with Mycobacterium kansasii [5], 32 µM (≈ 10.2 µg/mL); against Mycobacterium avium [6], 32 µM (≈ 10.2 µg/mL). Also, the MIC with Mycobacterium kansasii [7] stood at 32 µM (≈ 10.2 µg/mL); against Mycobacterium kansasii [9], 62.5 µM (≈ 19.8 µg/mL); against Mycobacterium avium [10], 62.5 µM (≈ 19.8 µg/mL). Moreover, the IC50 with PBMC and in the assay with HepG2 was 934 µM in each case. Moreover, the “Selectivity Index” value in [8] was determined as 148.25.

For the compound `CCn1cc(C(=O)O)c(=O)c2cc(F)c(N3CCN(/C=N/NC(=O)c4ccc(F)cc4)CC3)cc21`, the MIC in the assay with Mycobacterium kansasii [1] worked out at 32 µM (≈ 15.5 µg/mL); in the assay with Mycobacterium kansasii [3] it was 62.5 µM (≈ 30.2 µg/mL); in the assay with Mycobacterium kansasii [4], 62.5 µM (≈ 30.2 µg/mL); against Mycobacterium kansasii [5], 32 µM (≈ 15.5 µg/mL); against Mycobacterium avium [6], 125 µM (≈ 60.4 µg/mL); against Mycobacterium kansasii [7] it was 16 µM (≈ 7.74 µg/mL). Moreover, the MIC stood at 62.5 µM (≈ 30.2 µg/mL) in the assay on Mycobacterium kansasii [9] and 250 µM (≈ 121 µg/mL) against Mycobacterium avium [10]. The IC50 in the assay with PBMC was > 331 µM; in the assay with HepG2 it was > 797 µM.
